Source: PubChem BioAssay
TRPC4 potent – allosteric potentiators of mouse TRPC4 channel | 310,000 tested, 0.42% active | Q9QUQ5 | B-score at 10 µM | HEK293 TRPC4beta/mu-opioid, DAMGO EC20, Fluo-4 Ca2+ flux; hits give high values;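 active = B-score of calcium response area above 5 SD of library B-scores, with initial fluorescence ratio within 5 SD of library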;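 note: B-score of integrated fluorescence ratio over time as area under calcium response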
Target sequence (Q9QUQ5 whole entry, looked up): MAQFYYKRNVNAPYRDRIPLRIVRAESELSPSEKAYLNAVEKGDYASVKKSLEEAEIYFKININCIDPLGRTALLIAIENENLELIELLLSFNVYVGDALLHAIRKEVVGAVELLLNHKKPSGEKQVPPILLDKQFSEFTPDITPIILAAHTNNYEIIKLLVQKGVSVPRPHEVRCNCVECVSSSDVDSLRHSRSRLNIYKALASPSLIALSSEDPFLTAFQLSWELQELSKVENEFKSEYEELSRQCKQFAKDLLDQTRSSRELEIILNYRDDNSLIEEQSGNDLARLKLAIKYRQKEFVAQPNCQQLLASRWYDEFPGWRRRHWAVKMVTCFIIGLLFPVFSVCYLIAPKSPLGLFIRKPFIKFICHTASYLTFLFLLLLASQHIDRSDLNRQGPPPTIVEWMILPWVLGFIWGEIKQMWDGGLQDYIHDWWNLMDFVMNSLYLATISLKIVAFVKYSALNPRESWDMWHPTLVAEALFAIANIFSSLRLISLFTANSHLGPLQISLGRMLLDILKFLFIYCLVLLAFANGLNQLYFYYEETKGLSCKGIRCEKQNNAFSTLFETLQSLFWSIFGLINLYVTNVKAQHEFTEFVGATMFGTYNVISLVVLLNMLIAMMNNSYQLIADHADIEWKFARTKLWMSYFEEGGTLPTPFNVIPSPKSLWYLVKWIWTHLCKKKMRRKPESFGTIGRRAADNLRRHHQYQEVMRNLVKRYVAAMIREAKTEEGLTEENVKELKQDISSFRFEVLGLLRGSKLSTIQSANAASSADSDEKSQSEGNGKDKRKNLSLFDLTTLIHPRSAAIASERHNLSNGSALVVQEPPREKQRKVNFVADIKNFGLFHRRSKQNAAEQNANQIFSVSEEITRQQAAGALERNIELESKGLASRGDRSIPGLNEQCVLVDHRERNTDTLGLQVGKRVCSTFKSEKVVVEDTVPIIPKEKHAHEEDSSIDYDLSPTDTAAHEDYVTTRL
TRPC6 activator – mouse TRPC6 channel activation; Q61143; HEK293-TRPC6 membrane potential dye fluorescence; hits give high values; B-score at 10 µM; 310,000 tested, 0.13% active; AID 2550;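 active = B-score of the integrated fluorescence ratio above library mean plus 3 SD, and starting fluorescence ratio within library mean plus 5 SD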;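 note: higher score means more depolarization so channel activation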
TRPC6 inhibitor – mouse TRPC6 channel inhibition; 310,000 tested, 1.1% active; Q61143; HEK293-TRPC6, membrane potential dye, ACh-evoked depolarization; hits give low values; AID 2553; B-score at 10 µM;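 active = B-score under library mean minus 3 SD, initial fluorescence not abnormally high, positive integrated signal ratio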;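 note: B-score derived from integrated fluorescence ratio over the kinetic read; more negative B-score means stronger inhibition of depolarization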
TRPC4 block – inhibitors of mouse TRPC4 channel | Q9QUQ5 | HEK293 TRPC4beta/mu-opioid, DAMGO-evoked Fluo4 calcium flux; hits give low values | B-score at 10 µM | 300,000 tested, 0.39% active | AID 2247;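 active = B-score over 3 SD under the library average, no early fluorescence shift, positive overall ratio signal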
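Assay system: TRPC4beta/mu-opioid receptor HEK293 cell line; compound dosing: single concentration per test compound; detection: Fluo4 Ca2+ flux fluorescence; evaluation: per-well B score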
Pemphigus Ab inh – blocks pemphigus antibody binding to human desmoglein-3 | P32926 | DSG3-coupled beads, scFv-anti-DSG3-GFP binding, flow cytometry; hits give low values | binding (percent of control), % at 10 µM | 310,000 tested, 0.48% active | AID 588358;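 active = binding more than 3 SD below its plate's average and above zero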;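 note: hits lower antibody fragment binding to DSG3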
TRPC4 agonist – activators of mouse TRPC4 channel; HEK293 TRPC4beta/mu-opioid, Fluo4 calcium fluorescence; hits give high values; B-score at 10 µM; 310,000 tested, 0.49% active; AID 2237;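 active = B-score above 5 SD of library B-scores, and initial fluorescence ratio not above library mean plus 5 SD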;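 note: positive B-score marks a calcium rise read as TRPC4 activation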
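Technique: kinetic Fluo4 calcium fluorescence; Test system: TRPC4beta and mu-opioid receptor HEK293 stable cells; Measure: B-scored integrated calcium fluorescence ratio; Benchmarks: low control buffer alone, high control maximal DAMGO; Schedule: 45 min room-temperature Fluo4 loading, 110 s read.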
Active calls of the source: *; i = inactive; . = no result given. In the library only some 2.5% were active in any assay of this set; here they are far more common.

SMILES	TRPC4 potent	TRPC6 activator	TRPC6 inhibitor	TRPC4 block	Pemphigus Ab inh	TRPC4 agonist
CC1(C)CC2CC(C)(CN2C(=O)c2cc(-c3ccc(O)cc3)on2)C1 (configuration not stated)	i	i	i	-6*	105	i
CC1CN(C)C(C)c2c1oc1ccc(N)cc21 (configuration not stated)	i	i	i	i	131	239*
O=C(OCC(=O)C12CC3CC(CC(C3)C1)C2)c1ccccc1O	.	.	.	.	70*	.
C=CCN(CC(O)c1cccc([N+](=O)[O-])c1)C(C)CCc1ccccc1 (configuration not stated)	i	i	i	-5*	97	i
Cc1cc2ccccn2c1C(=O)c1nc(NCc2ccco2)ncc1Cl	13*	i	i	i	91	i
CCc1cc2cc(C)c(C)cc2nc1SCC(=O)Nc1cc(C)on1	i	i	i	i	60*	i
Cc1ccc(/C=N/NC(=O)NC2CCCCC2)o1	72*	i	i	i	100	i
COc1ccc2c(c1)c1ncn(CCN3CCCCC3)c(=O)c1n2C	i	i	i	i	104	i
Cc1cccc(CS(=O)(=O)c2nnc([C@H](Cc3ccccc3)NC(=O)OC(C)(C)C)o2)c1	i	i	i	i	100	i
N#Cc1c(NCCN)nc(NCc2ccccc2)c2c1CCN(Cc1ccccc1)C2	.	.	.	.	94	.
CCCOc1ccc(C2=CSC3=NCCN23)cc1[N+](=O)[O-]	i	i	-6.2*	i	98	i
CCOC(=O)C1=C(C)N=c2s/c(=C\c3ccc(O)c([N+](=O)[O-])c3)c(=O)n2C1c1ccccc1OC (configuration not stated)	i	i	i	i	103	i
Cc1ccc(NC(=O)NCc2ccc3[nH]c(C)cc3c2)cc1	i	i	i	i	87*	i
CCOC(=O)CSc1nnc2n(C3CCCCC3)c(=O)c3c4c(sc3n12)CCCC4	i	i	i	i	120	i
Cc1ccc(CN2CCNC(=O)C2CC(=O)N2CCN(c3ncccn3)CC2)o1 (configuration not stated)	i	i	i	i	111	i
CN(C)CCCN(C(=O)c1ccc(S(=O)(=O)N2CCCC2)cc1)c1nc2c(F)cc(F)cc2s1	i	i	i	-9*	103	i
NC1=NC(=O)/C(=C/c2cn(Cc3ccccc3)c3ccccc23)S1	i	i	i	i	100	i
CCOC(=O)c1cc(C)[nH]c(=O)c1C#N	10*	i	i	i	118	i
COC(=O)C(C(=O)OC)c1ccc(NC(=O)c2cccc(Cl)c2)cc1	i	i	i	i	85*	i
C=CCN(CC=C)CCOc1ccccc1	12*	i	i	i	97	i
CCc1ccc(-c2nc(SCC(=O)c3c(N)n(C)c(=O)n(C)c3=O)n[nH]2)cc1	.	.	.	.	92	.
COc1ccccc1C(=O)NNC(=S)NC(=O)c1cc(OC)c(OC)c(OC)c1	i	i	i	i	102	62*
O=C(Nc1ccc(N2CCN(C(=O)c3ccccc3)CC2)cc1)c1ccc(Br)o1	i	i	i	i	107	i
CCOC(=O)C1(CC2CCCCO2)CCN(Cc2cc(F)ccc2-n2cccn2)CC1 (configuration not stated)	i	i	i	i	108	91*
CCCC(=O)Nc1cc(C)c2c(=O)oc3ccccc3c2n1	i	i	i	i	94	i
SMILES	TRPC4 potent	TRPC6 activator	TRPC6 inhibitor	TRPC4 block	Pemphigus Ab inh	TRPC4 agonist
CCCCn1c(N)c(N(CC(C)C)C(=O)C2CCN(S(=O)(=O)c3ccc(C)cc3C)CC2)c(=O)[nH]c1=O	i	i	i	i	104	i
CCOC(=O)c1c(NC(=O)CSc2nnc(C)c(=O)[nH]2)sc2c1CCCC2	i	i	i	i	.	i
O=C(NNC(=O)c1ccc(F)c(S(=O)(=O)N2CCOCC2)c1)c1ccc([N+](=O)[O-])cc1	.	.	.	.	97	.
Cc1cc(Br)ccc1OCCN1CCCC1	15*	i	i	i	115	i
NS(=O)(=O)c1ccc(CCNS(=O)(=O)Cc2ccc(Cl)cc2)cc1	i	i	i	i	93	i
CCOC(=O)/C(C#N)=C/c1c(N2CCN(c3ccc(OC)cc3)CC2)nc2c(C)cccn2c1=O	11*	i	i	i	98	i
COc1cc(/C=N/N(C)C2=NS(=O)(=O)c3ccccc32)cc(OC)c1OC	i	i	i	i	102	i
COc1ccc(CCNC(=O)CCCOc2cc(=O)n(C)c3ccccc23)cc1OC	i	i	i	i	111	i
COc1cc(/C=N/NC(=S)NCC2CCCO2)cc(OC)c1OC (configuration not stated)	i	i	i	i	84*	i
COc1ccc(C(=O)Nc2ccc3oc(-c4cccc(F)c4)nc3c2)cc1OC	i	i	i	i	52*	i
Cc1ccc(C)n1-c1nnc(N2CCC(C(=O)NCCCN3CC(C)CC(C)C3)CC2)s1 (configuration not stated)	i	i	i	i	130	88*
Cc1cc(C)c2nc(N(CCN(C)C)C(=O)c3ccc(S(=O)(=O)N(C)CC4CCCO4)cc3)sc2c1 (configuration not stated)	i	i	i	i	110	i
O=C1/C(=C\c2ccc(O)c(O)c2)N=C2CCCCCN12	i	i	i	i	100	i
N#C/C(N)=C(/C#N)N=Cc1cccc(Cl)c1	11*	i	i	i	.	i
Cc1cc(-c2ccccc2)nc(Nc2nc3c(C)cccc3c(=O)[nH]2)n1	.	.	.	.	102	.
CN(C)C(=O)c1ccccc1NC(=O)Cc1cccc2ccccc12	i	i	i	i	78	i
O=C(CCS(=O)(=O)c1ccccc1)Nc1nc(-c2cccs2)cs1	i	i	i	i	69*	i
Cc1noc(C)c1CSCC(=O)Nc1cc(S(=O)(=O)N2CCCCC2)ccc1OC(C)C	i	i	i	i	100	i
COc1cc(NC(=S)NCCc2ccccc2)c(OC)cc1NC(=O)CC(C)C	i	i	i	-6*	102	i
O=C(Nc1cc(S(=O)(=O)Nc2ccc(Cl)cc2)ccc1N1CCCCC1)c1ccc(F)cc1Cl	i	i	i	i	121	i
Cc1c(C(=O)N(Cc2cccs2)C2CCS(=O)(=O)C2)oc2ccccc12 (configuration not stated)	i	i	i	i	.	67*
Cc1ccc(-n2nc(-c3ccco3)cc2C(=O)O)c(C)c1	i	i	i	i	60*	i
